Assay: Antioxidant activity assessed as DPPH free radical scavenging activity measured after 30 mins by spectrophotometry
Assay type: functional
Summary of the method: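 DPPH radical scavenging in ethanolic solution with a final DPPH concentration of 100 µM. Absorbance read at 517 nm. Percent inhibition = (A control − A test)/A control, where the control is DPPH without sample. The inhibition-versus-concentration plot gives EC50, the concentration giving a 50% drop in absorbance. Mean ± S.D. of three independent trials.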

Row | EC50 | Compound
1 | 27 µM | O=C(/C=C/c1ccc(O)c(O)c1)Nc1ccccc1Sc1ccccc1
2 | 50.9 µM | VITAMIN E
3 | 47.3 µM | O=C(/C=C/c1ccc(O)c(O)c1)Nc1ccc2ccccc2c1
4 | 7.21 µM | O=C(/C=C/c1ccc(O)c(O)c1)Nc1ccc([N+](=O)[O-])cc1
5 | 30.9 µM | O=C(O)/C=C/c1ccc(O)c(O)c1 [CAFFEIC ACID]
6 | 5.51 µM | O=C(/C=C/c1ccc(O)c(O)c1)Nc1cc(Cl)c(O)c(Cl)c1
7 | 58.8 µM | O=C(/C=C/c1ccc(O)c(O)c1)NCCc1c[nH]c2ccccc12
8 | 10.6 µM | CC(=O)c1cccc(NC(=O)/C=C/c2ccc(O)c(O)c2)c1
9 | 13.2 µM | Cc1cc([N+](=O)[O-])ccc1NC(=O)/C=C/c1ccc(O)c(O)c1
10 | 24.1 µM | O=C(/C=C/c1ccc(O)c(O)c1)Nc1ccc(F)cc1
11 | 52.6 µM | O=C(/C=C/c1ccc(O)c(O)c1)Nc1ccccc1
12 | 11.9 µM | CC(C)(C)c1ccc(O)c(NC(=O)/C=C/c2ccc(O)c(O)c2)c1
13 | 36 µM | Nc1ccc(NC(=O)/C=C/c2ccc(O)c(O)c2)cc1

— ChEMBL document CHEMBL3868627, “Radical scavenging and antibacterial activity of caffemides against gram positive, gram negative and clinical drug resistance bacteria” (Bioorg Med Chem Lett, 2016)
